Source: ChEMBL document CHEMBL1123533, “Anticonvulsant activity of piperidinol and (dialkylamino)alkanol esters” (J Med Chem, 1986)

Tests used:
[1] = Inhibition of [3H]BTX binding to guinea pig voltage-dependent sodium channel
Mus musculus [2] = species on record: Mus musculus; test: Antiepileptic (anticonvulsant) activity in mice through maximal electroshock seizure (MES) assay; assay type: functional, organism-based
Method in brief: (§1)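 Mice dosed at 30, 100 and 300 mg/kg and tested 30 min after administration. Seizures were evoked by 60-cycle AC, 50 mA, delivered for 0.2 s through corneal electrodes, with saline instilled in the eye first. Protection means abolition of the hind limb tonic extension. MES ED50 was quantified on select compounds.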

[3] = molecular target: T1, GABA-A receptor; anion channel (Homo sapiens) (UniProt P14867+P47870+P18507+P28472+P48169+Q99928+Q9UN88+P34903+O00591+O14764+Q8N1C3+P18505+P78334+P47869+P31644+Q16445); test: Binding of [3H]- Diazepam radioligand against GABA receptor/chloride channel complex at 100 uM; assay type: protein-complex assay
Method in brief: (§2)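 Rat cerebral cortical membranes, about 1000 μg protein, in 50 mM Tris pH 7.4. Incubated with 5 nM [3H]diazepam for 30 min at 0 °C, test compound at 100 μM. Nonspecific binding was defined with 10 μM clonazepam. Ended by rapid filtration with one buffer wash, and retained radioactivity was counted.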

[4] = molecular target: T1, GABA-A receptor; anion channel (Homo sapiens); test: Binding of [3H]- TBPS radioligand against Gamma-aminobutyric acid receptor at 100 uM; assay type: protein-complex assay
[5] = molecular target: T1, GABA-A receptor; anion channel (Homo sapiens); test: Binding of [3H]- muscimol radioligand against GABA receptor/chloride channel complex at 100 uM; assay type: protein-complex assay
Method in brief: (§3)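 Rat brain membranes, about 1000 μg protein, in 50 mM Tris-citrate pH 7.1 with 5 nM [3H]muscimol. Incubated 30 min at 0 °C, test compound at 100 μM. Nonspecific binding was defined with 100 μM GABA. Bound ligand was separated by rapid filtration with one buffer wash, and filter radioactivity was counted.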

[6] = molecular target: T1, GABA-A receptor; anion channel (Homo sapiens); test: Inhibition of [3H]TBPS binding to GABA-A receptor at 100 uM; assay type: protein-complex assay
Method in brief: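 Rat cerebral cortical membranes, about 1000 μg protein, in 50 mM Tris-citrate pH 7.5 containing 200 mM NaCl with 2 nM [35S]TBPS. Incubated 90 min at 23 °C, test compound at 100 μM. Picrotoxin 10 μM defined nonspecific binding. Ended by rapid filtration with one buffer wash, and filter radioactivity was counted.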

Mus musculus [7] = test: Antiepileptic (anticonvulsant) activity in mice through maximal electroshock seizure (MES) assay. No activity at 300 mg/kg; assay type: functional, organism-based; parameters: dose 300 mg/kg
Method in brief: as §1

[8] = molecular target: T1, GABA-A receptor; anion channel (Homo sapiens); test: Inhibition of [3H]muscimol binding to GABA-A receptor at 100 uM; assay type: protein-complex assay
Method in brief: as §3

[9] = Inhibition of [3H]BTX binding to guinea pig voltage-dependent sodium channel; remark: listed apart in the source
Mus musculus [10] = test: Antiepileptic (anticonvulsant) activity in mice through maximal electroshock seizure (MES) assay; No anticonvulsant activity at 300 mg/kg; assay type: functional, organism-based; parameters: dose 300 mg/kg
Method in brief: as §1

[11] = Inhibition of [3H]BTX binding to guinea pig voltage-dependent sodium channel; remark: listed apart in the source
[12] = molecular target: Gamma-aminobutyric acid receptor subunit gamma-1 (Rattus norvegicus) (UniProt P23574); test: Inhibition of [3H]- Diazepam binding to Gamma-aminobutyric acid (GABA-A) receptor at 100 uM
Sequence of Gamma-aminobutyric acid receptor subunit gamma-1 (Rattus norvegicus) (P23574 whole entry): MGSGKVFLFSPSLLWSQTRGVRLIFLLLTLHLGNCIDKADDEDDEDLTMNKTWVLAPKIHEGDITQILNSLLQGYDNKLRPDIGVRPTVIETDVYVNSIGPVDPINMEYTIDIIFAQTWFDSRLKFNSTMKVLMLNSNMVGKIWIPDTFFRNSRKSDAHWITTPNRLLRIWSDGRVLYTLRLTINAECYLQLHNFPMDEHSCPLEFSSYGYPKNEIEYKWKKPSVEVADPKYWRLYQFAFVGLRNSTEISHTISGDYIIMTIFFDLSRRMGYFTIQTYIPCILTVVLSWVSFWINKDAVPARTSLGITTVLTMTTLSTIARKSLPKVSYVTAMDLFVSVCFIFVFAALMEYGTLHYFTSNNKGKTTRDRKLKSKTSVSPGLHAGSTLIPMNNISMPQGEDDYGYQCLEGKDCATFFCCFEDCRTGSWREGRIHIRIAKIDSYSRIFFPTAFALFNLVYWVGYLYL
Method in brief: as §2

SMILES	IC50 [1]	EC50 (Mus musculus [2])	EC50 (Mus musculus [10])	also measured
CN1CCC(OC(=O)c2ccccc2-c2ccccc2)CC1	10 µM	12 mg/kg		
CCC1(c2ccccc2)C(=O)NC(=O)NC1=O [PHENOBARBITAL]		22 mg/kg		
CN1CCC(OC(=O)c2ccccc2COc2ccccc2)CC1	> 10 µM	26 mg/kg		inhibition [3]: 37%; Stimulation [4]: 37%; inhibition [5]: 35%
CCN(CC)CCOC(=O)c1ccccc1-c1ccccc1	7.5 µM	10 mg/kg		inhibition [3]: 26%; inhibition [6]: 4%; inhibition [5]: 31%
Cc1cc(C)c(C(=O)OC2CCN(C)CC2)cc1C	> 10 µM			inhibition [3]: 37%; EC50 (Mus musculus [7]): 46 mg/kg; inhibition [8]: 57%; Stimulation [4]: 3%
CN1CCC(OC(=O)c2ccccc2Cc2ccccc2)CC1	3.4 µM	< 30 mg/kg		
CCN(CC)CCCOC(=O)c1ccccc1-c1ccccc1		7.8 mg/kg		IC50 [9]: 4.6 µM; inhibition [3]: 51%; inhibition [6]: 47%; inhibition [5]: 59%
CN1CCC(OC(=O)c2ccc(-c3ccccc3)cc2)CC1	10 µM	< 100 mg/kg		
CN1C(=O)CC(C)(c2ccccc2)C1=O (configuration not stated) [METHSUXIMIDE]		76 mg/kg		
COc1ccc(C(=O)OC2CCN(C)CC2)cc1OC	> 10 µM		Not Active	
COc1ccc(CCC(=O)OC2CCN(C)CC2)cc1OC	> 10 µM		Not Active	
CN1CCC(OC(=O)c2ccccc2Oc2ccccc2)CC1	3.6 µM		Not Active	
CCN(CC)CC(C)OC(=O)c1ccccc1-c1ccccc1 (configuration not stated)	6.8 µM	< 30 mg/kg		
CCN(CC)CCOC(=O)c1ccccc1CCc1ccccc1	3.9 µM	< 300 mg/kg		
COc1cccc(C(=O)OC2CCN(C)CC2)c1		< 100 mg/kg		
CN1CCC(OC(=O)c2ccc(Cl)cc2)CC1	> 10 µM		Not Active	
Cc1ccc(C(=O)OC2CCN(C)CC2)cc1	10 µM		Not Active	
CN1CCC(OC(=O)c2ccccc2Br)CC1	> 10 µM		Not Active	
CN1CCC(OC(=O)c2ccccc2CCc2ccccc2)CC1	5.4 µM	25 mg/kg		inhibition [3]: 50%; inhibition [5]: 27%
CCN(CC)CCCOC(=O)c1ccccc1CCc1ccccc1	6 µM	< 30 mg/kg		
CN1CCC(OC(=O)c2ccc3ccccc3c2)CC1	> 10 µM	< 100 mg/kg		
Cc1[nH]c(C)c(C(=O)OC2CCN(C)CC2)c1C	> 10 µM		Not Active	
COc1ccccc1C(=O)OC1CCN(C)CC1	> 10 µM		Not Active	
CCC(=O)OC1CCN(C)CC1			Not Active	IC50 [11]: > 10 µM; Stimulation [4]: 9%; Stimulation [12]: -14%; inhibition [5]: 10%
CN1CCC(OC(=O)c2cccc(O)c2)CC1	> 10 µM		Not Active	
CN1CCC(C)(OC(=O)c2ccccc2CCc2ccccc2)CC1	3.2 µM	28 mg/kg		inhibition [3]: 42%; Stimulation [4]: 50%; inhibition [5]: 40%
O=C1NC(=O)C(c2ccccc2)(c2ccccc2)N1 [PHENYTOIN]		9.5 mg/kg		
CN1CCC(OC(=O)c2ccccc2C(=O)c2ccccc2)CC1			Not Active	inhibition [3]: 46%; IC50 [11]: > 10 µM; Stimulation [4]: 1%; inhibition [5]: 21%
CN1CCC(C)(OC(=O)c2ccccc2-c2ccccc2)CC1	3.8 µM		Not Active	
